Measured values reported in article PMC11600170 (JACS Au, 2024).

Key:
[1] = test system: MOLM13 cells; test: RNA-seq with differential expression, KEGG enrichment and GSEA in MOLM13 cells; type: cell-based, human; conditions: 200 nM, 24 h, fold change ≥2 and adjusted p-value ≤0.05
[2] = test system: MOLM13 cells; test: Cell viability / antiproliferation assay in MOLM13 cells; type: cell-based, human; conditions: 72-h viability, CRBN WT and CRBN-null HEK293T and MOLM13 cells, 10 μM and 1 μM
Procedure, shortened: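 Screening ran as a 72-h viability assay in CRBN wild-type and CRBN-null (knockout) HEK293T and MOLM13 cells. Lenalidomide and CC-885 served as controls. MOLM13 CRBN WT and KO cells were tested in biological triplicates, and the assay was repeated in three separate experiments.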

SMILES | number of differentially expressed genes (DEGs) [1] | activity in CRBN-dependent proliferation screen [2]
CN1CCc2[nH]c(-c3ccnc(NC(=O)[C@@H](CC(F)F)c4ccc(F)cc4)c3)c(Nc3ccccc3)c2C1=O [BAY-204] | 5,020 genes | 
Cc1ccc(NC(=O)NCc2ccc3c(c2)CN(C2CCC(=O)NC2=O)C3=O)cc1Cl (stereo not drawn) [CC-885] |  | nonselective profile
Nc1cccc2c1CN(C1CCC(=O)NC1=O)C2=O (stereo not drawn) [lenalidomide] |  | minimal activity
